# PAFAH1B3 FP inh: inhibitors of human PAFAH1B3; Q15102; recombinant PAFAH1B3, FP-rhodamine probe, fluorescence polarization; inhibition, % at 3.39 µM; 340,000 compounds, 0.28% hits; AID 492972;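 active = inhibition above the screen-wide average of all tested compounds plus 3 SD, cut at about 25% in these data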;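 note: 0% = enzyme with DMSO only and 100% = wells lacking PAFAH1B3 protein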
# PAFAH2 FP inh: inhibitors of human PAFAH2 | recombinant PAFAH2, FP-rhodamine activity probe, fluorescence polarization | inhibition, % at 3.39 µM | Q99487 | 340,000 compounds, 0.99% hits;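 active = inhibition above the mean over all tested compounds plus 3 SD, cut at about 30% in these data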;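 note: inhibitors block probe labeling of enzyme so polarization drops; 0% = enzyme with DMSO and 100% = wells lacking PAFAH2 protein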
# pPAFAH FP inh: pPAFAH (human) enzyme inhibition | inhibition, % at 3.39 µM | 330,000 compounds, 1.5% hits | recombinant pPAFAH, FP-rhodamine probe fluorescence polarization | AID 463082;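 active = inhibition above the mean inhibition across the screen plus 3 SD, cut at about 25% in these data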;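 note: inhibitors block binding of the rhodamine activity-based probe so polarization drops; 0% = enzyme with DMSO and 100% = wells lacking pPAFAH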
# Target sequence (Q13093 whole entry, looked up): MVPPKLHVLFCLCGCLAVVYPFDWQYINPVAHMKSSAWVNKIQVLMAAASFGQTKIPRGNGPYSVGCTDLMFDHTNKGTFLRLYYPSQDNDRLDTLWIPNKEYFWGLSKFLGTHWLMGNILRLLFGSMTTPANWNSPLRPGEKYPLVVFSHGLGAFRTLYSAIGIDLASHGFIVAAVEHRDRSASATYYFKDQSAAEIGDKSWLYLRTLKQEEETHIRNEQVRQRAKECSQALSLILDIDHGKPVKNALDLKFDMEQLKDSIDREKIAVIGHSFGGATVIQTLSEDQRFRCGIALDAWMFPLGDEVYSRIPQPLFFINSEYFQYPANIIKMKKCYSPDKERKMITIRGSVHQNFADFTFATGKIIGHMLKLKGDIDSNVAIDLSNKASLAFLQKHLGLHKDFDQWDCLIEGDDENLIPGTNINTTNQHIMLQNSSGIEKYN
# ABHD4 inh: inhibitors of mouse ABHD4 | purified mABHD4, FP-Rh probe fluorescence polarization | inhibition, % at 8.92 µM | 370,000 compounds, 0.54% hits;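 active = inhibition exceeding the mean over every tested compound plus 3 SD, cut at about 30% in these data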;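 note: 0% = plate median of compound wells and 100% = S159A mutant with DMSO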
#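 Test system: mABHD4 protein | Buffer or medium: HEPES pH 7.0 buffer, 150 mM NaCl, 0.01% Pluronic F-127 | Probe or stimulus: FP-Rh fluorescent activity-based probe, added after compound pre-incubation | Timing: Pre-incubation 45 min, probe exposure 60 min, at 25 °C | Technique: Fluorescence polarization, excitation 525 nm, emission 598 nm, BODIPY TMR filters | Repeats: Single well per compound (singlicate)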
# HTRA1 inh: blocks human HTRA1 serine peptidase; Q92743; recombinant HTRA1, FP-rhodamine activity-based probe, fluorescence polarization; inhibition, % at 5.96 µM; 340,000 compounds, 0.5% hits; AID 504803; in the data active = inhibition above about 36%;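 note: 0% = enzyme with DMSO and 100% = wells lacking enzyme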
# PAFAH1B2 inh: blocks human PAF acetylhydrolase 1b catalytic subunit 2; P68402; recombinant PAFAH1B2, FP-rhodamine activity probe, fluorescence polarization; inhibition, % at 3.39 µM; 340,000 compounds, 1.2% hits;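 active = inhibition above the mean of all tested compounds plus 3 SD, cut at about 24% in these data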;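 note: 0% = enzyme with DMSO and 100% = wells lacking PAFAH1B2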
# pPAFAH FP conf: confirmation of human plasma PAF acetylhydrolase (pPAFAH) inhibitors; recombinant pPAFAH, FP-Rh probe fluorescence polarization; shares compounds with pPAFAH FP inh; AID 463230; 2,300 compounds, 72% hits; inhibition, % at 3.39 µM;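 active = mean inhibition of the triplicate above the hit cutoff set for the earlier primary screen, cut at about 25% in these data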;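 note: 0% = enzyme with DMSO and 100% = wells lacking pPAFAH enzyme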
# PAFAH2 confirm: PAFAH2 (human) inhibition, confirmed. shares compounds with PAFAH2 FP inh. recombinant PAFAH2, FP-rhodamine activity probe, fluorescence polarization. inhibition, % at 3.39 µM. 2,300 compounds, 65% hits;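 active = mean inhibition over three repeats above a set limit taken from the earlier primary screen, cut at about 30% in these data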;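 note: inhibitor blocks binding of rhodamine activity probe so polarization falls; 0% = enzyme with DMSO and 100% = wells lacking PAFAH2 protein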
# HTRA1 inh conf: HTRA1 (human) inhibition, confirmation | shares compounds with HTRA1 inh | recombinant HTRA1, FP-rhodamine activity-based probe, fluorescence polarization | inhibition, % at 5.96 µM | 1,600 compounds, 66% hits;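 active = mean inhibition over three repeats above a set limit taken from the earlier primary screen, cut at about 37% in these data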;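 note: 0% = HTRA1 with DMSO and 100% = wells lacking HTRA1; inhibitors block probe binding so polarization drops and inhibition rises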
# ABHD4 confirm: ABHD4 (mouse) inhibition, FP confirmation. 1,800 compounds, 55% hits. purified mABHD4, FP-Rh probe fluorescence polarization. shares compounds with ABHD4 inh. inhibition, % at 8.92 µM. AID 720658;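 active = mean inhibition across replicates above the hit cutoff set in the primary screen, cut at about 30% in these data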;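 note: 0% = wild-type ABHD4 with DMSO and 100% = catalytically dead S159A mutant with DMSO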
# * = called active by the depositor; / = no result shown. Shown are actives, neighbours in structure and some others; about 2.8% of the full set was active somewhere.
SMILES,PAFAH1B3 FP inh,PAFAH2 FP inh,pPAFAH FP inh,ABHD4 inh,HTRA1 inh,PAFAH1B2 inh,pPAFAH FP conf,HTRA1 inh conf,ABHD4 confirm,others
COC(=O)c1cc(S(=O)(=O)N2CCN(c3ccccc3Cl)CC2)cn1C,/,/,/,-3,/,/,/,/,/,
Fc1cccc2sc(Nc3nc4c(F)cccc4s3)nc12,5,-8,11,2,-8,2,/,/,/,
Cn1cccc1C=NNC(=O)c1cc(-c2ccc(Cl)cc2)n[nH]1,/,/,/,-7,/,/,/,/,/,
C(/C=C\c1ccco1)=NN1CCN(Cc2cccc3ccccc23)CC1,/,/,/,16,/,/,/,/,/,
CC(C)(C)c1ccc(O)c(N=Cc2cc3c(cc2[N+](=O)[O-])OCO3)c1,12,5,41*,49*,39*,2,15,9,40*,
O=C(O)CSc1cccc[n+]1[O-],5,-4,0,10,7,-1,/,/,/,
CCCCCCCCNS(=O)(=O)CC1NCc2ccccc21 (stereo unspecified),/,/,/,-3,/,/,/,/,/,
Cc1ccc(NS(=O)(=O)c2ccc(Cl)c(N=Nc3c(O)[nH]c(=O)[nH]c3=O)c2)cc1Cl,26*,41*,89*,31*,1,16,89*,/,48*,
COc1ccc(-c2c(C(=O)c3ccccc3)[nH]c(N)c2C(=O)c2c[nH]c3ccccc23)cc1OC,/,/,/,-2,/,/,/,/,/,
COCCN=c1scc(-c2ccco2)n1/N=C/c1ccc(O)c(O)c1O,8,25,64*,60*,68*,-8,67*,78*,62*,
CCC(=O)Nc1cccc(C2=NN(c3ccccc3)C(c3ccc(OC)cc3)C2)c1 (stereo unspecified),11,3,7,-5,2,1,/,/,/,
COCCCNC(=O)Cn1nc(Cc2ccncc2)c2ccccc2c1=O,/,/,/,1,/,/,/,/,/,
O=C(N=C1N(Cc2ccccc2)[C@@H](Cc2ccccc2)[C@]2(C=C3CCCCC3n3c(=O)n(-c4ccccc4)c(=O)n32)N1C(=O)OCc1ccccc1)c1ccccc1 (stereo partly specified),/,/,/,-4,/,/,/,/,/,
CNc1ccc(Br)cc(C(=O)/C=C/c2ccc(Cl)cc2Cl)c1=O,4,30*,51*,33*,64*,4,36*,48*,57*,
Nc1[nH]c(C(=O)c2ccccc2)c(-c2ccc(Br)cc2)c1C(=O)N1CCN(CCO)CC1,/,/,/,-55,/,/,/,/,/,
CCN(CC)c1ccc(N=Cc2ccc([N+](=O)[O-])o2)cc1,4,9,43*,45*,64*,3,17,41*,16,
COc1ccc(NC(=S)NNc2ccc(S(=O)(=O)Nc3ccccc3C(=O)O)cc2[N+](=O)[O-])cc1,27*,64*,58*,74*,74*,16,82*,73*,96*,
O=C1CCCC2=C1C(c1ccc(O)c(O)c1)Nc1ccc3ccccc3c12 (stereo unspecified),3,5,36*,32*,64*,6,31*,72*,26,
COc1cccc(N=Nc2ccc(O)c3ncccc23)c1,9,5,60*,43*,76*,6,25*,67*,48*,
OCC(CCc1c[nH]c2ccccc12)c1c[nH]c2ccccc12 (stereo unspecified),/,/,/,12,/,/,/,/,/,
C=CCn1c(SCC(=O)c2ccc(O)c(O)c2)nnc1-c1cccc(C)c1,9,29,35*,41*,70*,9,80*,78*,30*,
O=C(O)C1Nc2c(O)cccc2C2C=CCC12 (stereo unspecified),40*,50*,88*,44*,50*,36*,42*,/,47*,
O=C(COC(=O)C1(c2ccccc2F)CCCC1)N1CCN(C(=O)c2ccco2)CC1,9,4,5,1,-6,1,/,/,/,

# Assay outcomes: PubChem, The Scripps Research Institute Molecular Screening Center
